In PubChem BioAssay:
Results filed as inconclusive are left out.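 The calls were made as follows, unless noted: active = viability increase at or above a cutoff of the median across tested compounds plus 3 SD (cut at about 8.5% in these data, passing the limit was not always enough); inconclusive = some gains above the cutoff, reason not given; inactive = the rest.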

Tests used:
[1] = S. cerevisiae growth inhibition in permissive medium (OD615), pilot counter-assay for S. cerevisiae lifespan shortening project, permissive growth control (AID 705;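 active = growth inhibition above 25% in both replicates, a cutoff set 3 SD above the mean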); conditions: OD615, 24 h, at 10 µM, hits give high values
Outline: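 Material: engineered DeaD yeast; compound dosing: one dose 10 µM, DMSO 0.25% final; measure: yeast growth inhibition indicated by reduced 24 h OD615; detection: OD615 turbidity read; incubation: cells pre-grown 4 h, then 24 h compound exposure, 30 °C humidified; medium: permissive synthetic complete medium with raffinose and galactose carbon sources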

[2] = S. cerevisiae growth inhibition in restrictive medium, OD615, pilot screen, restrictive growth control, yeast lifespan reduction project (AID 706;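 active = growth inhibition above a set limit, 3 SD over mean compound inhibition, in both replicates, cut at about 43% in these data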;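 also: modified DeaD lifespan yeast strain shifted to restrictive glucose medium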); conditions: OD615, 48 h, at 10 µM, hits give high values
Outline: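 material = engineered S. cerevisiae DeaD strain | medium = glucose-based CSMM-D restrictive medium | times = 4 h pre-incubation, 48 h exposure at 30 °C | technique = OD615 absorbance reading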

[3] = doxorubicin toxicity protection in MRP-1 cells – H69AR cells, CellTiter-Glo, duplicate, MRP-1 activator project, pilot screen (AID 807); conditions: H69AR viability with doxorubicin, CellTiter-Glo luminescence; at 10 µM; hits give high values;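 also: compound pretreatment 18-22 h then 72 h combined with doxorubicin; 0% = doxorubicin alone and 100% = vehicle without doxorubicin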
[4] = viability of HCT116 without oncogenic beta-catenin – human colon tumor cells, pilot screen (AID 823;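 active = cell viability at or below a set limit in both duplicate runs, the limit being the all-compound median minus 4 SD, cut at about 23% in these data, passing the limit was not always enough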;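 also: 0% = wells killed by 20 µM Hyamine and 100% = untreated DMSO cell wells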); conditions: HCT116 beta-catenin knockout viability, CellTiter-Glo, 60 h; at 10 µM; hits give low values
[5] = viability of PTEN-null HCT116 cells – cell-based, HCT116 clonal line, CellTiter-Glo, pilot screen (AID 824;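 active = viability at or below 27.92% in each of two runs, the all-compound median minus 4 SD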;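 also: 0% = 20 µM Hyamine control and 100% = vehicle cell control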); conditions: HCT116 PTEN-deleted viability, 60 h, at 10 µM, hits give low values
[6] = RAM pathway blockade in budding yeast – dse1pr::URA3 reporter, 5-FOA selection, pilot screen (AID 869;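 active = inhibition over a set limit, the all-compound mean plus 3 SD, in both replicate runs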;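 also: 0% = DMSO wells with no growth and 100% = 10 µM 1-NA-PP1 with full growth; RAM network block rescues cells from 5-FOA so hits raise OD615 growth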); conditions: S. cerevisiae dse1pr::URA3 5-FOA growth, OD615, 2 d; at 10 µM; hits give high values; strain carries analog-sensitive mutant Cbk1 kinase
[7] = RAM signaling pathway blockade in yeast – S. cerevisiae, Pdr1DBD-CYC8 efflux-inhibited sensitized strain, primary screen (AID 1298;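 active = RAM network inhibition above 8.4% in each of two replicates, 3 SD over the compound average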;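 also: 0% = DMSO untreated cells without growth and 100% = 10 µM 1-NA-PP1 full growth; higher means more yeast growth rescued from 5-FOA killing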); conditions: S. cerevisiae cbk1-as DSE1-URA3 strain, 5-FOA growth OD615, 2 d; at 50 µM; hits give high values

Cn1c(=O)c2c(nc(SCCN3CCOCC3)n2Cc2ccccc2Cl)n(C)c1=O
inactive: growth inhibition [1] -14.9% | growth inhibition [2] 1.19% | viability increase [3] -5.35% | viability [4] 91.8% | viability [5] 94.9% | inhibition [6] 0.27% | RAM network inhibition [7] 5%

Cc1onc(-c2c(F)cccc2Cl)c1C(=O)OCC(=O)Nc1c(C)n(C)n(-c2ccccc2)c1=O
inactive: growth inhibition [1] -3.96% | growth inhibition [2] -1.53% | viability increase [3] -0.55% | viability [4] 87.4% | viability [5] 90.3% | inhibition [6] 0.92% | RAM network inhibition [7] 1.78%

O=C(c1cnccn1)N(c1ccccc1)C1(C(=O)NC2CCCCC2)CCCCC1
inactive: growth inhibition [1] -6.44% | growth inhibition [2] -1.08% | viability increase [3] -0.6% | viability [4] 96.9% | viability [5] 90.7% | inhibition [6] 1.06% | RAM network inhibition [7] 1.62%

COc1ccc(NC(=O)c2ccc(CN3CCN(c4ccccc4)CC3)cc2)cc1
inactive: growth inhibition [1] -7.38% | growth inhibition [2] -9.14% | viability increase [3] -0.09% | viability [4] 67.4% | viability [5] 73.1% | inhibition [6] 2.54% | RAM network inhibition [7] 9.97%

Cc1c(Br)cc(C(=O)NCCCN2CCOCC2)c(C)c1C
inactive: growth inhibition [1] -0.405% | growth inhibition [2] -4.69% | viability increase [3] -3.23% | viability [4] 94.8% | viability [5] 93.6% | inhibition [6] 0.595% | RAM network inhibition [7] 0.82%

Cc1c(NC(=O)c2ccc3c(c2)OCO3)c(=O)n(-c2ccccc2)n1C
inactive: growth inhibition [1] -8.08% | growth inhibition [2] -23.4% | viability increase [3] -0.33% | viability [4] 104% | viability [5] 101% | inhibition [6] 0.345% | RAM network inhibition [7] 2.71%

Cn1c(=O)c2c(nc(N3CCCCCC3)n2CCSc2nc3ccccc3o2)n(C)c1=O
inactive: growth inhibition [1] -6.38% | growth inhibition [2] -18.4% | viability increase [3] -6.62% | viability [4] 80.4% | viability [5] 83% | inhibition [6] 1.14% | RAM network inhibition [7] 2.45%

O=C(Nc1nccs1)c1cccc(S(=O)(=O)N2CCOCC2)c1
inactive: growth inhibition [1] -19.2% | growth inhibition [2] -11.8% | viability increase [3] -0.77% | viability [4] 92.8% | viability [5] 92.6% | inhibition [6] 1.83% | RAM network inhibition [7] 1.04%

COc1cc(NC(=O)Cc2ccccc2)cc(OC)c1
inactive: growth inhibition [1] -1.66% | growth inhibition [2] -4.67% | viability increase [3] -2.51% | viability [4] 107% | viability [5] 96.7% | inhibition [6] 1.11% | RAM network inhibition [7] 0.25%

CC(=O)N1CCc2c(sc(NC(=O)CN3C(=O)CCC3=O)c2C(N)=O)C1
inactive: growth inhibition [1] -11.6% | growth inhibition [2] -14.8% | viability increase [3] -1.16% | viability [4] 100% | viability [5] 99.3% | inhibition [6] 1.53% | RAM network inhibition [7] 2.93%

C=CCc1cccc2cc(C(=O)N(C)C)c(=O)oc12
inactive: growth inhibition [1] -7.92% | growth inhibition [2] -6.08% | viability increase [3] -1.06% | viability [4] 105% | viability [5] 93.8% | inhibition [6] 1.53% | RAM network inhibition [7] 2.04%

Cc1c(C(=O)NCC2CCCO2)oc2ccc(S(=O)(=O)N3CCCCC3)cc12 (configuration not stated)
inactive: growth inhibition [1] -15.5% | growth inhibition [2] -9.72% | viability increase [3] -0.95% | viability [4] 89.9% | viability [5] 92.1% | inhibition [6] 2.4% | RAM network inhibition [7] 1.2%

O=C(OCN1C(=O)c2ccccc2C1=O)c1cccs1
inactive: growth inhibition [1] -2.01% | growth inhibition [2] -11.2% | viability increase [3] -0.64% | viability [4] 94.7% | viability [5] 96.5% | inhibition [6] 1.2% | RAM network inhibition [7] 1.51%

COc1ccc(-n2c3c(cc(C(=O)Nc4ccc5c(c4)C(=O)NC5=O)c2=O)C(=O)CCC3)cc1
inactive: growth inhibition [1] -7.19% | growth inhibition [2] -10.4% | viability increase [3] 0.08% | viability [4] 102% | viability [5] 102% | inhibition [6] 1.77% | RAM network inhibition [7] 3.06%

Cc1c(C)n(CC(O)CN2CCCCCC2)c2ccccc12 (configuration not stated)
inactive: growth inhibition [1] -14.9% | growth inhibition [2] -19.6% | viability increase [3] -4.25% | viability [4] 79.6% | viability [5] 81% | inhibition [6] 2.44% | RAM network inhibition [7] 1.09%

Cc1ccc(N2CN=c3s/c(=C\c4ccccn4)c(=O)n3C2)cc1
inactive: growth inhibition [1] -7.53% | growth inhibition [2] 1.19% | viability increase [3] -2.37% | viability [4] 86.8% | viability [5] 98.7% | inhibition [6] -0.31% | RAM network inhibition [7] 3.39%
